# How the values were obtained:
# SV2A [1] = biological target: T1, SV2A (Homo sapiens, UniProt Q7L0J3); conditions: AD middle frontal cortex; ref 34 Mikkelsen et al.; cited from earlier work
# tau = tau (Homo sapiens, UniProt P10636); experiment: ^3H-MK6240 vs UCB-J competition binding in P1 fractions; conditions: up to 10 μM UCB-J; CN and AD P1 fractions; 0.5 nM ^3H-MK6240
# SV2A [2] = biological target: T1, SV2A; conditions: frontal cortex (middle frontal gyrus) autoradiography; ref 24 Metaxas et al.; cited from earlier work
# p-tau species [3] = experiment: ^3H-UCB-J saturation binding in AD P1 fraction pre-blocked with tau PET ligands; set-up: species or system Human; conditions: 10 μM pre-blocking of frontal cortex AD P1 fraction
# Summary of the method: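 AD frontal cortex pooled P1 fraction was pre-blocked with 10 μM unlabeled tau PET ligand on ice for 1 h. It was then spun at 2800 rpm for 10–15 min at 4°C to remove free ligand and resuspended in binding buffer. Saturation binding used 0–40 nM ³H-UCB-J, 2 h at room temperature, with filtration and scintillation counting. Data are means ± SEM of three to four experiments in duplicate.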
# SV2A [4] = biological target: T1, SV2A; assay type: binding; conditions: 1 mM levetiracetam; 5 nM ^3H-UCB-J; CN frontal cortex P2 (Figure S2)
# p-tau species [5] = experiment: ^3H-UCB-J vs MK6240 competition binding in P1 fractions; set-up: species or system Human; conditions: 100 μM; CN and AD P1 fraction; 5 nM ^3H-UCB-J
# Summary of the method: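 Pooled frontal cortex P1 fractions (0.05 mg protein) from one control and one AD pool. These were incubated 2 h at room temperature with 5 nM ³H-UCB-J plus increasing unlabeled competitor (10⁻¹⁴ to 10⁻⁴) in Tris-HCl pH 7.4 binding buffer. Samples were filtered and counted by scintillation. Binding was expressed as % of total; IC₅₀ came from non-linear competitive-binding regression.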
# T1 sequence (Q7L0J3 whole entry): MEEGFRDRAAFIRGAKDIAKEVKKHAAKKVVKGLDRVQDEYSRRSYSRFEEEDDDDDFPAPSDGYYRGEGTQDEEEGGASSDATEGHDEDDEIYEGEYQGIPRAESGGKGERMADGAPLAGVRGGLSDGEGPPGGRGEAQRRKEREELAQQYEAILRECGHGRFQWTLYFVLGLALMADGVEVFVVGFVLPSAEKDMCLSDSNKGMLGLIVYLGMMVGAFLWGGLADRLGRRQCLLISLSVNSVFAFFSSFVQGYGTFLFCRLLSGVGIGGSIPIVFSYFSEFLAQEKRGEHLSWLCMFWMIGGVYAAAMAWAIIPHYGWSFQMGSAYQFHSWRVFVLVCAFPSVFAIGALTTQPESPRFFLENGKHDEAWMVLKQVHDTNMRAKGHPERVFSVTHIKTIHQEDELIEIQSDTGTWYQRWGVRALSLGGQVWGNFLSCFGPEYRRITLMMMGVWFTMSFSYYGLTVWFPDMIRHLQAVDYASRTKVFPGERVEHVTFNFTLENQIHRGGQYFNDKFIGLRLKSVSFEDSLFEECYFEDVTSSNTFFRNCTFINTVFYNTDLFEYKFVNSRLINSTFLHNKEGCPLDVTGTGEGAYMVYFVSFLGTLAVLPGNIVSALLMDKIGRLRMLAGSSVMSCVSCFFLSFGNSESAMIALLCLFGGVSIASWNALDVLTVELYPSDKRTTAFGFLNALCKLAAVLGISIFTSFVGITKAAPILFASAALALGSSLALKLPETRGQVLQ
# Chain of tau (P10636 623-758 limits assumed): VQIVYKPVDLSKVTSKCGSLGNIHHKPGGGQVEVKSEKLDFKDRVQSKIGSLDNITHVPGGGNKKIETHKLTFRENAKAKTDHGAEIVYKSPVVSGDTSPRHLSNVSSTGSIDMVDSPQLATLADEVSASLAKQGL
smiles,measurement,setting,value
Cc1cnccc1CN1C[C@@H](c2cc(F)c(F)c(F)c2)CC1=O [UCB-J],reduction in UCB-J binding in AD compared to CN,SV2A [1],19%
same,displacement of ^3H-MK6240 binding,tau,no displacement
same,difference in UCB-J binding between AD and CN cases,SV2A [2],no difference
Fc1ccc(-c2ccc3c(c2)[nH]c2ccncc23)cn1 [AV-1451],reduction in ^3H-UCB-J binding compared to unblocked AD P1 fractions,p-tau species [3],≈ 22%
CC[C@@H](C(N)=O)N1CCCC1=O [Levetiracetam],displacement of ^3H-UCB-J binding compared with 1 μM UCB-J,SV2A [4],same displacement
Nc1c(F)ccc2cnc(-n3ccc4ccncc43)cc12 [MK6240],reduction in ^3H-UCB-J binding compared to unblocked AD P1 fractions,p-tau species [3],≈ 22%
same,displacement of ^3H-UCB-J binding,p-tau species [5],≈ 38%

# Source: publication PMC11032538 (Alzheimer's & Dementia, 2024)
